Test results taken from ChEMBL document CHEMBL4002591 (J Med Chem, 2017).
pIC50: −log10 of the molar value.

Legend:
[1] = molecular target: T1, Protein mono-ADP-ribosyltransferase PARP3 (Homo sapiens, UniProt Q9Y6F1); test: Inhibition of PARP3 (unknown origin)
T1 sequence (Q9Y6F1 whole entry): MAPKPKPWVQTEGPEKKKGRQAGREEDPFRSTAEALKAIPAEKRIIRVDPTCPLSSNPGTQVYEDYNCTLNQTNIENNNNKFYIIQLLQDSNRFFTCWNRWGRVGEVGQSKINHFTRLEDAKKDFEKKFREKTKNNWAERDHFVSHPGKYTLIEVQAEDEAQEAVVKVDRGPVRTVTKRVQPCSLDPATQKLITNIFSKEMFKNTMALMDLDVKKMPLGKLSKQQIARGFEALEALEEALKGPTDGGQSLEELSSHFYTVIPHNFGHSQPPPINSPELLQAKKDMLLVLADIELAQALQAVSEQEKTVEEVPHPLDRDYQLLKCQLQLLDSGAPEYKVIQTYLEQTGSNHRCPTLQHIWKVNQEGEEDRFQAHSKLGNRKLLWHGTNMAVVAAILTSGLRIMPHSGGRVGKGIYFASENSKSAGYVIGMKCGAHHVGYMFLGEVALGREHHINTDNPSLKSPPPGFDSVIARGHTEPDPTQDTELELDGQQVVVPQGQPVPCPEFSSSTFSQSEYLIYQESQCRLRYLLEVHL

[2] = Inhibition of tankyrase (unknown origin) expressed in TCF/LEF-HEK293 cells assessed as inhibition of Wnt/beta-catenin signaling pathway in Wnt3a conditioned medium measured after 20 hrs by luciferase reporter gene assay; type: cell-based; conditions: Homo sapiens; for pIC50: read-out: IC50; for IC50: read-out: pIC50 (converted)
[3] = molecular target: T2, Protein mono-ADP-ribosyltransferase PARP16 (Homo sapiens, UniProt Q8N5Y8); test: Inhibition of PARP16 (unknown origin)
T2 sequence (Q8N5Y8 whole entry): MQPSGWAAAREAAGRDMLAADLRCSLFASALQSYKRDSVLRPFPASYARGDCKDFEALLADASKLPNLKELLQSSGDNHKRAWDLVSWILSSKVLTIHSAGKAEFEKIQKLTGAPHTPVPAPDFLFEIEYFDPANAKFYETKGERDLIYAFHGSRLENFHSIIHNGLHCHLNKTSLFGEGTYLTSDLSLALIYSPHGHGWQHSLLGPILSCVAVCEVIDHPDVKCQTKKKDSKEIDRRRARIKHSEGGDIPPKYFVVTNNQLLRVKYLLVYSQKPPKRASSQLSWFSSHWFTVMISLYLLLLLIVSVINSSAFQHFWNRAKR

3T3-L1 = test: Effect on glucose uptake in mouse 3T3L1 cells at 1 uM using 2-deoxy-D-[2,6-3H]glucose as substrate pretreated for 1 hr followed substrate addition measured after 5 mins by scintillation counter; type: ADME, cell-based; conditions: 3t3-l1, 5 min
Procedure, shortened: (§1)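 3T3-L1 fibroblasts were grown in DMEM and differentiated to adipocytes with insulin, dexamethasone and isobutylmethylxanthine, then used 10-12 d later. Cells were serum-starved 2 h at 37°C and given compound for 1 h. After KRH washes (pH 7.4), cells were held 30 min with compound, with or without 100 nM insulin. 2-Deoxy-D-[2,6-³H]glucose was added for 5 min.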

[4] = molecular target: Poly [ADP-ribose] polymerase 1 (Homo sapiens, UniProt P09874); test: Inhibition of PARP1 (unknown origin)
Mus musculus [5] = species on record: Mus musculus; test: (§2) Inhibition of TNKS in mouse 3T3L1 cells assessed as upregulation of GLUT4 by measuring increase in insulin-stimulated glucose uptake at 1 uM using 2-deoxy-D-[2,6-3H]glucose as substrate pretreated for 1 hr followed by insulin stimulation for 30 mins and subsequent addition of substrate measured after 5 mins by scintillation counter; type: cell-based; set-up: scale not given: the % may be the effect or the level left; procedure, shortened: as §1
[6] = molecular target: T3, Protein mono-ADP-ribosyltransferase PARP15 (Homo sapiens, UniProt Q460N3); test: Inhibition of PARP15 (unknown origin)
T3 sequence (Q460N3 whole entry): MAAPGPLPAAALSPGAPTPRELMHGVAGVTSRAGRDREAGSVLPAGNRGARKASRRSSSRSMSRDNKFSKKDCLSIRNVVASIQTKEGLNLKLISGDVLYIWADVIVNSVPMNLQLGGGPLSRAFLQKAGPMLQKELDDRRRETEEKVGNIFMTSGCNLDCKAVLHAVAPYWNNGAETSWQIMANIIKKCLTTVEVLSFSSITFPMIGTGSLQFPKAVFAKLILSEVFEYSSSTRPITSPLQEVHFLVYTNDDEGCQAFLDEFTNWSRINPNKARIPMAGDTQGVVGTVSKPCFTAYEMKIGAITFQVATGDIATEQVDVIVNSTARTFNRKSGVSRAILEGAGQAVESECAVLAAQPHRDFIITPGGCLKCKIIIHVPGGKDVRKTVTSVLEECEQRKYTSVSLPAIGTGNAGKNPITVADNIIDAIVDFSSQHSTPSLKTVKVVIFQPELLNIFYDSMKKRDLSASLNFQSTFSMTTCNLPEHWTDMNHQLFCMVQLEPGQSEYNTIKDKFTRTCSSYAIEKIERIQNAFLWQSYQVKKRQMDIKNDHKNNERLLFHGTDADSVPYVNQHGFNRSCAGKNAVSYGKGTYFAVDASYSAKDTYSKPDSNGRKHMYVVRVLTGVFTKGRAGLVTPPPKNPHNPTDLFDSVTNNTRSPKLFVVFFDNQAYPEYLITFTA

[7] = molecular target: T4, Protein mono-ADP-ribosyltransferase PARP12 (Homo sapiens, UniProt Q9H0J9); test: Inhibition of PARP12 (unknown origin)
T4 sequence (Q9H0J9 whole entry): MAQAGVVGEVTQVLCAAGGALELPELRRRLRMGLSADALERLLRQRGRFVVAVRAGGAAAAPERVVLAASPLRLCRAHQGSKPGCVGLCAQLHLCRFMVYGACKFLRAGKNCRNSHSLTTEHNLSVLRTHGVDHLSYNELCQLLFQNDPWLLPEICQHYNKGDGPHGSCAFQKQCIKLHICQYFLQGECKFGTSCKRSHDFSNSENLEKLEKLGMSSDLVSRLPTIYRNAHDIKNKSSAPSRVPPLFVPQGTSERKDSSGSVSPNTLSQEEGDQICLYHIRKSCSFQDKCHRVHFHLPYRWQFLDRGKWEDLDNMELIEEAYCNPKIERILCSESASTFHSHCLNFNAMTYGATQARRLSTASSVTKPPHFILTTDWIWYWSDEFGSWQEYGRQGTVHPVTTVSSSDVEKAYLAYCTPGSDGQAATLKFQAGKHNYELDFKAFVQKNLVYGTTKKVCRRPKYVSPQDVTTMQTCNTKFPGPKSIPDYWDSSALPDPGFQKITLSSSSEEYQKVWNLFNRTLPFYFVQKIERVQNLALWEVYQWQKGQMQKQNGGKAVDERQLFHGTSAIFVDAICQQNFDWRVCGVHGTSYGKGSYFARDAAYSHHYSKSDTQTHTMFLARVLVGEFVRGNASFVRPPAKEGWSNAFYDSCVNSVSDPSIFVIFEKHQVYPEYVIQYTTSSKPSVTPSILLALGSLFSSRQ

Mus musculus [8] = species on record: Mus musculus; test: as §2, with “100 nM” for “1 uM”; type: cell-based; set-up: scale not given: the % may be the effect or the level left; procedure, shortened: as §1
[9] = molecular target: Poly [ADP-ribose] polymerase 2 (Homo sapiens, UniProt Q9UGN5); test: Inhibition of recombinant human N-terminal GST-tagged PARP2 (2 to 583 residues) expressed in baculovirus infected Sf9 cells measured after 1 hr by chemiluminescence assay
Poly [ADP-ribose] polymerase 2, sequence (Q9UGN5 whole entry, the tested form may be a part): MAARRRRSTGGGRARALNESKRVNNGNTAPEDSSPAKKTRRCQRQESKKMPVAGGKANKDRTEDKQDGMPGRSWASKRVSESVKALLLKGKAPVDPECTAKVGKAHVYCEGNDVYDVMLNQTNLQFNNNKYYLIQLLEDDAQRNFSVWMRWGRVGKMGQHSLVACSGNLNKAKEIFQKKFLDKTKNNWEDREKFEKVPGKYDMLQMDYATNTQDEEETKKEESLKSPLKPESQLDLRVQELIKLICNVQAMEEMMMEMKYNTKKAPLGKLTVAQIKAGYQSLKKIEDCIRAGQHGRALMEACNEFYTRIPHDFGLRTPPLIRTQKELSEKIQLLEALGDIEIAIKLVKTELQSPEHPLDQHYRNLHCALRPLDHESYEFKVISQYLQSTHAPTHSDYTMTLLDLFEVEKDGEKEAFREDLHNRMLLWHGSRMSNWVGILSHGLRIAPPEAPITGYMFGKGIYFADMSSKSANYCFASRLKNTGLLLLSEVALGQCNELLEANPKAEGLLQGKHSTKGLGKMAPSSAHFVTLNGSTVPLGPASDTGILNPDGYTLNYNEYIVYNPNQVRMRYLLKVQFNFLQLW

Poly [ADP-ribose] polymerase 1, sequence (P09874 whole entry): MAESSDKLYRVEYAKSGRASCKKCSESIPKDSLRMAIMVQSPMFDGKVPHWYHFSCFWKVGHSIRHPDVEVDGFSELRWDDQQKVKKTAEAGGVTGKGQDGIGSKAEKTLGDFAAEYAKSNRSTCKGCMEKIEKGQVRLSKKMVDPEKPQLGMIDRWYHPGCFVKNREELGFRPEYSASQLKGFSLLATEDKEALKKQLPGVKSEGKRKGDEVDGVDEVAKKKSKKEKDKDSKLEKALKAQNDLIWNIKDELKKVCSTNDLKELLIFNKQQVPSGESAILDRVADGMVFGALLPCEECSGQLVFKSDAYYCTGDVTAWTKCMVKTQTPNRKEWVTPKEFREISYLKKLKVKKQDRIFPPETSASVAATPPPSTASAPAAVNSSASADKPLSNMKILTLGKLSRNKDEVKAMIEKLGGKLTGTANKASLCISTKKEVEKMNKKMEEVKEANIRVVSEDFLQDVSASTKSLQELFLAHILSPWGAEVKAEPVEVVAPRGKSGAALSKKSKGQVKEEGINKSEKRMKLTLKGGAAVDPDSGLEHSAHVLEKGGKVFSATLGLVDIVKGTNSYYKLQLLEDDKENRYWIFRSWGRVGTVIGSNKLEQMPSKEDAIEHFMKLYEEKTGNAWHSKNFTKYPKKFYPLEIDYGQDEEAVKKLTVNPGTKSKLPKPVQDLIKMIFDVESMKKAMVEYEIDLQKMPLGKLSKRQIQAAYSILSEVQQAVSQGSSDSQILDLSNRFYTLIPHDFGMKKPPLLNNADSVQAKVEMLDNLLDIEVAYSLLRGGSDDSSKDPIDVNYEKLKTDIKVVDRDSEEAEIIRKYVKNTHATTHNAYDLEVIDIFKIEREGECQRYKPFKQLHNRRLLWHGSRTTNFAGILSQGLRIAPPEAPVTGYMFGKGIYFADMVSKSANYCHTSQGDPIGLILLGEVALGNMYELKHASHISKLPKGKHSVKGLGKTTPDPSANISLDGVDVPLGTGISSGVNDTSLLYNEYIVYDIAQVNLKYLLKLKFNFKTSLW

Row | Compound | pIC50 [1] | pIC50 [2] | IC50 [2] [µM] | pIC50 [3] | Activity (3T3-L1) | pIC50 [4] | Activity (Mus musculus [5]) [%] | pIC50 [6] | pIC50 [7] | Activity (Mus musculus [8]) [%] | pIC50 [9]
1 | Cc1cccc2c(=O)[nH]c(CCC(=O)Nc3ccc(C(=O)Nc4cccc5cccnc45)cc3)nc12 | 4.35 | 7.43 | 0.0372 | < 4.00 | Non-Toxic | 5.19 | 20 | < 4.00 | < 4.00 | 20 | 4.94
2 | O=C(CCc1nc2ccccc2c(=O)[nH]1)Nc1ccc(C(=O)Nc2cccc3cccnc23)cc1 | 4.40 | 7.54 | 0.0288 | < 4.00 | Non-Toxic |  | 20 | < 4.00 | < 4.00 | 40 | 5.16
